APJ ag: agonists of human apelin receptor APJ, primary screen, CHO-K1 cells, PathHunter beta-arrestin, luminescence. P35414. 0% DMSO wells, 100% apelin. activation, % at 20 µM. 0.11% of 330,000 active;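 active = activation more than six SD over the plate average, tested at 20 µM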;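 also: 0% = DMSO alone and 100% = apelin-13 at 10 nM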
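Material: CHO-K1 APJ beta-arrestin complementation cell line; Input: cell density 1000 per well; Incubation: compound stimulation 90 min at 25 °C, detection 60 min; Signal: luminescence from split beta-galactosidase complementation, Galacton Star/Emerald II substrate; Controls: DMSO-only wells as negative, 10 nM Apelin-13 as positive control.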
EBI2 block: EBI2 receptor antagonists, beta-arrestin recruitment, primary screen, cell-based, luminescence, 7a,25-OHC stimulation, uHTS | inhibition, % at 5 µM | 0.81% of 360,000 active | AID 651636, 2012 | 7a,25-OHC stimulated; in the data active = inhibition above about 38%;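 also: enzyme fragment complementation signal reports receptor beta-arrestin coupling in cells; 0% = agonist plus DMSO wells and 100% = wells without agonist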
CXCR6 block: CXCR6 receptor inhibitors, primary screen, cell-based, beta-arrestin, luminescence, CHO-K1 PathHunter, 1536-well | C-X-C chemokine receptor type 6 (Homo sapiens), O00574 | 0.36% of 360,000 active | inhibition, % at 20 µM; in the data active = inhibition above about 34%, passing the limit was not always enough;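 also: antagonist mode with CXCL16 agonist at 10 nM final; 0% = 10 nM CXCL16 with DMSO and 100% = unstimulated wells without agonist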
Target sequence (O00574 whole entry, looked up): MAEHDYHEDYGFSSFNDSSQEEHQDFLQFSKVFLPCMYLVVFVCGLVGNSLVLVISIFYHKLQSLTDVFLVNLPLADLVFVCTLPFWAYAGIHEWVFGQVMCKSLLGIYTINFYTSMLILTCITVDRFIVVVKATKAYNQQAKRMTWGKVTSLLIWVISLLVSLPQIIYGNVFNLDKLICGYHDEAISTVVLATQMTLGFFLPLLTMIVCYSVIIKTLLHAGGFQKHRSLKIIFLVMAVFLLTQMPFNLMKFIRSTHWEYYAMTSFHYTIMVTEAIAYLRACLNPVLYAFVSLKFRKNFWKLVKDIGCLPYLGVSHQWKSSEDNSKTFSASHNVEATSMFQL
Beta2AR agonist: beta2AR agonists driving receptor internalization, primary screen, cell-based, FAP fluorogen, flow cytometry; Am2.2-beta2AR cells; response, % (no concentration beside the values); 0.43% of 340,000 active; AID 504454, 2011;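 active = response above a set limit, near 3 SD of response in nonfluorescent compounds, cut at about 42% in these data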
CCR6 antagonist: CCR6 receptor antagonists, primary screen, cell-based, CHO-K1, luminescence, beta-arrestin, uHTS; C-C chemokine receptor type 6 (Homo sapiens), P51684; CHO-K1 CCR6 PathHunter beta-arrestin, CCL20-stimulated; inhibition, % at 20 µM; 0.49% of 340,000 active; AID 493098, 2011;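 active = compounds whose inhibition of the agonist-driven luminescence signal at 20 µM reaches about 50%, limit read from the data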;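 also: cells stimulated with CCL20 at 14 nM final; plate controls were DMSO with CCL20 for no effect and DMSO without agonist for full effect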
APJ antagonist: antagonists of human apelin receptor APJ, primary screen, CHO-K1 cells, beta-arrestin complementation, luminescence; P35414; inhibition, % at 20 µM; 0.32% of 330,000 active; AID 2521, 2010;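 active = inhibition above about 40% at 20 µM, limit read from the data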;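 also: cells challenged with 10 nM apelin-13 agonist together with compound; plate controls were apelin-13 plus DMSO wells for no effect and DMSO wells lacking apelin-13 for full effect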
APJ antag conf: APJ antagonists blocking beta-arrestin recruitment, confirmation, cell-based, luminescence, single concentration, uHTS hits. inhibition, % at 20 µM. shares compounds with APJ antagonist. antagonist mode. 66% of 950 active; in the data active = inhibition above about 50%
Numbers without * were called inactive; / = no result shown. This is a sample that favours compounds with a hit; in the whole collection about 1.8% have one here.

SMILES | APJ ag | EBI2 block | CXCR6 block | Beta2AR agonist | CCR6 antagonist | APJ antagonist | APJ antag conf
CN1CCCCCC1=Nc1ccc([N+](=O)[O-])cc1 | 0 | -12 | 0 | -1 | 5 | -2 | /
CC1(C(=O)Nc2cccc3cccnc23)CCN1Cc1ccc(-c2ccccc2)o1 (centres undefined) | / | 1 | 1 | / | / | / | /
Cc1cc2nc(-c3ccc(SCc4ccc(C(=O)O)cc4)nc3)[nH]c2cc1C | / | -2 | -15 | 6 | -30 | / | /
CCOc1ccc2nc(COC(=O)c3cccs3)c(C(C)=O)[n+]([O-])c2c1 | 2 | 14 | 0 | 0 | 13 | 5 | /
C=CCN1C(=O)/C(=C/C=C2/N(CC)c3ccc(S(=O)(=O)N(C)C)cc3N2CC)SC1=S | -7 | 25 | 37 | -32 | 64* | 52* | 107*
COc1ccc(-c2sc3ccc(OC)cc3c2C#Cc2cncn2C)cc1 | 2 | -1 | 8 | 21 | -6 | -9 | /
CN(C)c1ccc(/C=C/c2ccc3ccccc3[n+]2C)cc1 | -3 | 6 | 48* | -16 | 53* | 64* | 89*
Cc1ccccc1NC(=O)c1ccc(Nc2c([N+](=O)[O-])cc([N+](=O)[O-])c3ccccc23)cc1 | -5 | 22 | 42* | 11 | 60* | 57* | 90*
CCOCCCN1C(=O)CN(C2CCCCC2)C(=O)C1c1ccc(OC)c(OC)c1 (centres undefined) | -2 | 5 | 2 | -4 | 0 | 40 | 6
Cc1ccc2nsnc2c1NC(=O)Cc1ccc(Cl)cc1 | -5 | 8 | 8 | -1 | 19 | 45* | 47
CN(/N=C/c1cc([N+](=O)[O-])ccc1O)c1ccccc1 | -8 | 13 | 48* | 2 | 64* | 42* | 63*
COc1ccc(CN(CCC(c2ccc(F)cc2)C2CCOC(C)(C)C2)C(=O)c2ccco2)cc1 (centres undefined) | 1 | -4 | -2 | 0 | 4 | -5 | /
O=C(NNc1ccc(-c2csnn2)cc1)c1cc(Cl)cc(Cl)c1 | -8 | 14 | 14 | -10 | 47 | 54* | 65*
CC(C)C(=O)N1CCC1(C)C(=O)Nc1ccc(-n2cncn2)cc1 (centres undefined) | / | -1 | 4 | / | / | / | /
CN(Cc1c(O)ccc2c1oc(=O)c1ccccc12)C1CCCCC1 | 0 | 10 | 21 | -14 | 26 | 47* | 40
CCOc1ccc(/C=N/NC(=O)Nc2ccccc2)cc1 | -1 | 18 | 5 | 0 | -12 | 14 | /
COc1ccc(NC(=O)CS(=O)(=O)c2ccc(C)cc2)c(OC)c1 | -3 | -12 | 7 | 9 | 2 | 110* | 17
Cc1ccc(C(=O)COC(=O)C2CC3CCCC(C2)C3=O)cc1[N+](=O)[O-] (centres undefined) | -9 | -2 | 18 | -6 | 25 | 43* | 22
Nc1c(N2CCCC2)c2ccccc2oc1=O | -9 | 28 | 31 | 0 | 55* | 71* | 83*
CC(C)NC(=O)c1sc2nc(-c3cccs3)cc(-c3cccs3)c2c1N | -17 | / | / | / | 29 | 42* | 31
O=C(NCc1ccco1)/C(=C/c1ccc(C(F)(F)F)cc1)c1nc2ccccc2[nH]1 | -3 | -3 | -2 | -12 | 1 | 16 | /
O=C1NC(=S)N/C1=C/c1cccc([N+](=O)[O-])c1O | -11 | 6 | 44* | -1 | 46 | 43* | 79*
CCOc1ccc(C(=O)NC(=S)Nc2cccnc2)cc1[N+](=O)[O-] | -5 | -10 | 17 | -7 | 34 | 43* | 43
Cc1ccc(S(=O)(=O)Nc2cccc3cccnc23)c([N+](=O)[O-])c1 | -24 | 23 | 30 | 13 | 49 | 58* | 56*
O=C(NNc1cc(Br)c(O)c(Br)c1)c1ccccc1 | -14 | 38 | 59* | 7 | 87* | 96* | 137*
SMILES | APJ ag | EBI2 block | CXCR6 block | Beta2AR agonist | CCR6 antagonist | APJ antagonist | APJ antag conf
O=C1c2ccc(Cl)cc2S(=O)(=O)c2cccc(C(=O)N3CCC(Cc4ccccc4)CC3)c21 | 0 | -6 | -29 | 23 | -23 | 6 | /
O=C(CC1Sc2ccccc2NC1=O)NNc1cc(Cl)ccc1Cl (centres undefined) | / | -47 | -12 | 4 | -6 | / | /
O=[N+]([O-])c1c(Nc2cccc(O)c2)cc(Cl)c2nonc12 | -7 | 93* | 111* | -488 | 104* | 94* | 111*
CCN(c1cccc(C)c1)S(=O)(=O)c1ccc2c(c1)N(C(C)=O)CCS2 | -4 | 29 | 3 | 9 | 21 | 7 | /
Cc1cc(=O)[nH]c2sc(C(=O)N3c4ccccc4CC3C)c(N)c12 (centres undefined) | -1 | -8 | 8 | 6 | -1 | 8 | /
CCOc1ccc(OCCNC(=O)c2cc(C3CC3)nc3c2cnn3C(C)C)cc1 | -1 | 17 | 7 | 14 | 20 | 5 | /
O=Nc1c(-c2ccccc2)[nH]n(-c2ccccc2)c1=O | -3 | 3 | 10 | -3 | 13 | -3 | /
O=C(NCCN1C(=O)S/C(=C\c2cccnc2)C1=O)c1cc(S(=O)(=O)N2CCOCC2)ccc1F | -5 | 0 | 5 | -1 | -1 | -1 | /
CC1=C/C(=C(/c2cc(C)c(O)c(Br)c2)c2ccccc2S(=O)(=O)O)C=C(Br)C1=O | -11 | 16 | 43* | 0 | 64* | 46* | 86*
N#CC(c1ccccc1)c1ccc2c(C(F)(F)F)cc(C(F)(F)F)nc2n1 (centres undefined) | -5 | -20 | 23 | 19 | 53* | 42* | 88*
O=C(CNC(=O)c1sc2ccccc2c1Cl)Nc1ccccc1F | -1 | 2 | -8 | -2 | 0 | 2 | /
O=C(COC(=O)c1ccco1)NCC1CCCCC1 | 10 | 2 | -1 | -2 | -7 | 6 | /
O=C(CN1C(=O)C2C3C=CC(C3)C2C1=O)OCC(=O)c1ccc(Cl)c([N+](=O)[O-])c1 (centres undefined) | -38 | 5 | 48* | -3 | 71* | 81* | 143*
COc1ccc(CN2C(=O)C(CC(=O)NCC3CCCCC3)CC(C(=O)N(C(C)C)C(C)C)=C2C)cc1 (centres undefined) | / | 4 | 7 | / | / | / | /
CCCCNc1c(-c2ccc(OC)c(SC(C)CC)c2)nc2cc(C)ccn12 (centres undefined) | 10 | 31 | 1 | 25 | 23 | -11 | /
COC[C@@H]1CCCN1[C@@H]1CS(=O)(=O)N[C@H]1COCc1ccccc1 | / | 5 | 4 | / | / | / | /
C/C=C/c1ccc(OCCCCOc2ccccc2C(C)=O)c(OC)c1 | -3 | 0 | -11 | -7 | 16 | -5 | /
O=C(CN1C(=O)C2C3CCC(C3)C2C1=O)OCC(=O)c1cccc([N+](=O)[O-])c1 (centres undefined) | -12 | 22 | 37 | -2 | 62* | 61* | 89*

Bioassay records from PubChem BioAssay.
